MrgX1 antagonist = antagonists of human MrgX1 receptor; Q96LB2; MRGX1-HEK293 calcium flux, Fluo-4, BAM8-22 antagonism; active compounds read low; B-score at 10 µM; actives 1.3% (n = 310,000);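 active means calcium-response B-score plate-corrected more than 3 library SD below zero, starting fluorescence within 5 deviations, no agonist response on first addition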;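 further: peak minus trough fluorescence over baseline after final BAM8-22 challenge near maximal dose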
Target sequence (Q96LB2 whole entry, looked up): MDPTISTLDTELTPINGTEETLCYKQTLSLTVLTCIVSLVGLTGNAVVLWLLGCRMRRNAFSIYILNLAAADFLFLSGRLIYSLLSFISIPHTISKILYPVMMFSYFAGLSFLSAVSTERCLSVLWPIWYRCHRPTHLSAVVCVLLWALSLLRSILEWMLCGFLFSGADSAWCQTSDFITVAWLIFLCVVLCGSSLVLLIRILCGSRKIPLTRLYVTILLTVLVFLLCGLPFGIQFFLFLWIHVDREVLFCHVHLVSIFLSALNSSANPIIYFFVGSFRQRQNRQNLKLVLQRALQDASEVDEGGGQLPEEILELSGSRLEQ
RGS4 act = RGS4 potentiation or activation; HEK293 M3R/inducible RGS4, carbachol calcium flux Fluo4; active compounds read low; B-score at 10 µM; actives 0.92% (n = 310,000); AID 463111;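 active means B-score of the integrated calcium signal more than 4 SD below the library mean, with starting fluorescence not abnormally high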;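 further: negative B-score means reduced calcium response which marks RGS4 activation or potentiation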
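test system = M3R-expressing HEK293 line, RGS4 induced by doxycycline | probe or stimulus = carbachol at ECmax as muscarinic agonist stimulus | timing = dye loading 30 min 37 °C, buffer rest 30 min RT | signal = calcium dye Fluo4 fluorescence | evaluation = B score from integrated fluorescence ratio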
MrgX1 agonist = human MrgX1 receptor agonism, primary screen; MrgX1-HEK293 cells, Fluo-4 calcium fluorescence, agonist mode; active compounds read high; Q96LB2; B-score at 10 µM; actives 0.44% (n = 310,000); AID 588627;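 active means calcium response B-score plate-corrected fluorescence ratio at least 3 library SD, with starting fluorescence B-score inside 5 SD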
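Test system: HEK293 cells stably expressing human MrgX1 receptor; amount: 15,000 cells per well; doses: compound delivered in addition one of three; times: overnight plating before 1 h dye loading; detection: Fluo-4 NW calcium-flux fluorescence, kinetic read; read-out basis: B-scored fluorescence response ratio; controls: positive and negative controls per plate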
RGS4 block = inhibitors of human RGS4; B-score at 10 µM; AID 463165; HEK293 M3R/RGS4 inducible, Fluo-4 calcium flux; active compounds read high; triggered by carbachol at its EC20; actives 0.45% (n = 310,000);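 active means B-score, a plate-corrected calcium signal, over three deviations above library mean, with baseline fluorescence within five deviations of library mean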;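 further: RGS4 expression induced by doxycycline in cells with stable M3 receptor; B-score is computed from the integrated fluorescence ratio over baseline after carbachol; higher B-score means a larger calcium signal and so more RGS4 inhibition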
Target sequence (P49798 whole entry, looked up): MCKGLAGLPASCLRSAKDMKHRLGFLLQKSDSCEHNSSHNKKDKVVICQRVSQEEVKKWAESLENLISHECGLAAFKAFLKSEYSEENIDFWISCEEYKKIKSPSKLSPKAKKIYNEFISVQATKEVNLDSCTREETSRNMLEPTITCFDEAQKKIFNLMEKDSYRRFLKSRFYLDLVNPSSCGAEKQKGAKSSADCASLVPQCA
MrgX1 PAM = human MrgX1 positive allosteric modulation, primary screen; actives 0.63% (n = 310,000); MrgX1-HEK293, Fluo-4 calcium flux, FDSS; active compounds read high; B-score at 10 µM; Q96LB2;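 active means plate-corrected calcium response at least 3 library SD above typical, normal starting fluorescence, not activating the receptor alone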;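 further: compound read alongside a low EC10 to EC30 dose of BAM8-22 agonist; peak minus trough fluorescence over baseline measured at the second addition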
Hits are given with their value; - = inactive; . = no result given. An excerpt weighted towards active compounds, which were near 3.5% of everything screened.

SMILES	MrgX1 antagonist	RGS4 act	MrgX1 agonist	RGS4 block	MrgX1 PAM
CN=C1S/C(=C\c2cccc(Cl)c2Cl)C(=O)N1C	-	-	-	-	-
CC1CCN(C(=S)c2ccc(N(C)C)cc2)CC1	-	-	-	-	-
Cc1cc(=O)oc2cc(NC(=O)C(CCCN=C(N)N)NC(=O)OCc3ccccc3)ccc12 (configuration not stated)	-	-	-	-	-
N#C/C(=C\c1cccs1)C(=O)Nc1ccccn1	-4.9	-	-	-	-
CC1=NN(c2ccc([N+](=O)[O-])cc2)C(c2ccccc2)C1 (configuration not stated)	-	-	-	-	-
COc1cc(N2CCCC2)c(OC)cc1/C=C(/C#N)c1ccc(F)cc1	-4.9	-	-	-	-
COc1ccc(-c2cc(C(F)(F)F)c3c(n2)sc2c(O)cc(=O)[nH]c23)c(OC)c1	-	-	39.1	-	-
COc1ccccc1CNC(=O)CN(c1ccc(C)cc1)S(=O)(=O)c1c(C)nn(C)c1C	-	-	-	-	-
CCN(CC)C1CC(=O)N(c2cccc(Cl)c2)C1=O (configuration not stated)	-	-	-	-	-
C=CC[n+]1c(-c2ccc(Cl)cc2Cl)csc1Nc1ccc(NC(C)=O)cc1	-	-7	-	-	-
COc1cccc(NC(=O)C2C3C=CC(C3)C2C(=O)O)c1 (configuration not stated)	-	-	-	-	-
CCN1C(=O)/C(=C\N2CCCCCC2)SC1=S	-	-8.3	-	-	-
O=C(N/N=C/c1cn(-c2ccccc2)nc1-c1cccs1)c1ccc(Cl)cc1	-	-6.95	-	-	-
Cc1nn(-c2ccccc2)c(C)c1-c1cc(C(=O)N/N=C/c2ccc(O)cc2)[nH]n1	-	-7.12	-	-	-
Cc1nc2c(c(C)nn2-c2ccccc2)c(C)c1CCC(=O)Nc1ccc(CN2CCCC2)cc1	-	-	-	-	12
CCn1c(C)c(C(C)=O)c(N2CCN(C(c3ccccc3)c3ccccc3)CC2)nc1=S	-	-7.4	-	-	-
CC(=O)c1ccc(-c2ccc(/C=C(/Sc3n[nH]c(C)n3)C(=O)O)o2)cc1	-4.8	-	-	-	-
CC(=O)Nc1ccccc1NC(=O)c1ccccc1-c1ccccc1	-	-	-	-	-
O=C(Nc1cccc([N+](=O)[O-])c1)C1CCN(C(=O)Cc2ccccc2)CC1	-	-	-	-	-
OC(c1ccccc1)c1nccc2ccccc12 (configuration not stated)	-	-	-	-	-
CCN(c1ccccc1)S(=O)(=O)c1ccc(C(=O)N(CCN(C)C)c2nc3c(F)cc(F)cc3s2)cc1	-	-	-	14	-
CC(C)N(Cc1ccccc1)C(=S)Nc1ccccc1F	-	-	-	-	-
CN(Cc1cccc(F)c1)C(=O)C(c1ccccc1)c1ccccc1	-	-	-	-	-
COc1ccc(SCC(=O)c2cc(C)c(OC(=S)N(C)C)c(C)c2)cc1	-	-7.01	-	-	-
Cn1c(Cc2cccc3ccccc23)nnc1SCc1ccc([N+](=O)[O-])cc1	-8.6	-	-	-	-
SMILES	MrgX1 antagonist	RGS4 act	MrgX1 agonist	RGS4 block	MrgX1 PAM
CCN(CC)CCCNC(=O)c1cc(-c2ccccc2)c(N2CCCCC2)s1	-	-	-	-	-
CCc1nnc(NC(=O)c2cccc(C(=O)Nc3nnc(CC)s3)n2)s1	-	-	-	-	27
O=C1C2CC=C(Cl)CC2C(=O)N1CCN1CCOCC1 (configuration not stated)	-	-	-	-	-
O=C(Nc1ccc(S(=O)(=O)N2CCCC2)cc1)c1ccc(OCC2CCCO2)cc1 (configuration not stated)	-	-	-	-	-
CC1(C)CC2CC(C)(CN2S(=O)(=O)c2ccc(C(=O)Nc3cccc(S(=O)(=O)N4CCOCC4)c3)cc2)C1 (configuration not stated)	-	-	-	-	-
COC(=O)COc1ccc(S(=O)(=O)NCc2ccco2)cc1Cl	-	-	-	-	-
CCS(=O)(=O)N1N=C(c2cccc(NS(C)(=O)=O)c2)CC1c1ccccc1 (configuration not stated)	-5.49	-	-	-	-
COc1ccc(N(CC(=O)NCc2ccccc2OC)S(=O)(=O)c2c(C)nn(C)c2C)cc1	-6.3	-	-	-	-
N#CC1=C(N)OC2=C(CC/C2=C\c2ccccc2)C1c1ccccc1 (configuration not stated)	-	-	140	-	-
O=C(NCc1ccco1)Nc1ccc(Br)cc1	-	-	-	-	-
CC(=O)c1ccc(NC(=S)N2C(C)CCCC2C)cc1 (configuration not stated)	-	-	-	-	-
COc1cccc(C2=CC(c3ccccc3)n3ncnc3N2)c1 (configuration not stated)	-	-	-	-	15
Cc1ccc(/C=C2\S/C(=N/S(=O)(=O)c3cccs3)NC2=O)cc1	-	-	-	-	14.1
Cc1ccc(S(=O)(=O)CC(=O)c2ccc3c(c2)OCCO3)cc1	-	-	-	-	-
O=[N+]([O-])c1cc(C(F)(F)F)ccc1NCCOc1ccccc1	-	-	-	-	9.1
CCOc1ccccc1N1CCN(Cc2cccc(OC)c2OC)CC1	-	-	-	-	-
COc1ccc(/C=N/Nc2cc(C)nc3c(C)cccc23)cc1	-4.6	-	-	-	-
O=C(NCCCNC(=O)c1cc(Cl)ccc1Cl)c1cnccn1	-	-	-	-	-
O=C(CCN1CCCCCC1)c1ccccc1	-	.	31	.	-
COCCNCCCCOc1ccccc1-c1ccccc1	-5.2	-	-	-	-
COc1ccc(OC)c(C2C3CN(C(C)C)CC=C3C(C#N)=C(N)C2(C#N)C#N)c1 (configuration not stated)	-	-	27	-	-
CC(C)NC(=O)NC(=O)COC(=O)c1c2c(nc3ccccc13)CCC2	-	-7	-	-	-
CCOC(=O)N1CCN(S(=O)(=O)c2ccc(C(=O)N(CCCN(C)C)c3nc4c(F)cc(F)cc4s3)cc2)CC1	-7.9	-	-	-	-
CCOC(=O)c1sc(/S(C)=N\S(=O)(=O)c2cccc(Cl)c2)c2c1CCC=C2 (configuration not stated)	-	-	-	-	-
O=C(Nc1ccc(Cl)c([N+](=O)[O-])c1)C(Sc1ccccc1)c1ccccc1 (configuration not stated)	-	-8.6	-	-	-
COc1ccc(Cc2nnc(NC(=O)c3cccc([N+](=O)[O-])c3)s2)cc1	-	-	-	-	-
COc1ccccc1NC(=O)CCNS(=O)(=O)c1ccc2c(c1)CC(C)N2C(=O)C1CC1 (configuration not stated)	-	-	-	-	-

Screens from PubChem BioAssay.
